These results are taken from ChEMBL document CHEMBL1130251, “Enzymatic properties of the unnatural beta-L-enantiomers of 2',3'-dideoxyadenosine and 2',3'-didehydro-2',3'-dideoxyadenosine” (J Med Chem, 1997).

Compound in series [1]: Nc1ncnc2c1ncn2[C@H]1CC[C@@H](CO)O1
In words: (§1) Inhibitory activity against bovine liver adenosine Kinase; NS, […]=nonsubstrate, noninhibitor/inhibitor. The conditions noted are these: Bos taurus. An outline of the steps: (§2)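 Adenosine kinase purified from bovine liver, 0.38–7.6 μg·mL⁻¹, at 37 °C. Medium: 100 mM Tris HCl pH 7.4, 100 mM KCl, 4.8 mg·mL⁻¹ BSA, 0.5 mM MgCl2, 1 mM ATP, test nucleoside. 5'-Phosphorylation monitored by C-18 HPLC (phosphate pH 6/acetonitrile gradient). Inhibition assessed against 50 μM adenosine.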

Compound in series [2]: Nc1ncnc2c1ncn2[C@H]1C=C[C@@H](CO)O1
Described as §1. To be noted: Bos taurus. In a few lines:
as §2

B1: Adenosine kinase (Toxoplasma gondii), Q9TVW2 (protein)
chain: MAVDSSNSATGPMRVFAIGNPILDLVAEVPSSFLDEFFLKRGDATLATPEQMRIYSTLDQFNPTSLPGGSALNSVRVVQKLLRKPGSAGYMGAIGDDPRGQVLKELCDKEGLATRFMVAPGQSTGVCAVLINEKERTLCTHLGACGSFRLPEDWTTFASGALIFYATAYTLTATPKNALEVAGYAHGIPNAIFTLNLSAPFCVELYKDAMQSLLLHTNILFGNEEEFAHLAKVHNLVAAEKTALSTANKEHAVEVCTGALRLLTAGQNTGATKLVVMTRGHNPVIAAEQTADGTVVVHEVGVPVVAAEKIVDTNGAGDAFVGGFLYALSQGKTVKQCIMCGNACAQDVIQHVGFSLSFTSLPC
Regarding B1, the Km result in series [1] is “NS, NI/Ado”; in series [2], “NS, NI/Ado”.
